pIC50: −log10 of the molar value.
Tests used:
RAW264.7 [1] = assay: Cytotoxicity against mouse RAW264.7 cells assessed as reduction in cell viability incubated for 24 hrs in presence of LPS by MTT assay; format: cell-based; settings: RAW264.7, 24 h
RAW264.7 [2] = assay: Cytotoxicity against mouse RAW264.7 cells assessed as reduction in cell viability incubated for 24 hrs in absence of LPS by MTT assay; format: cell-based; settings: RAW264.7, 24 h
RAW264.7 [3] = assay: Cytotoxicity against mouse RAW264.7 cells assessed as reduction in cell viability at 20 uM incubated for 24 hrs by MTT assay; format: cell-based; settings: raw264.7, 24 h
Summary of the method: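 RAW264.7 cells (1 × 10^4/well, used 24 h after seeding) exposed to 20 µM for 24 h. MTT (5 mg/mL stock) added for 4 h, supernatant removed, crystals dissolved in DMSO with 10–15 min shaking, absorbance at 492 nm.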

RAW264.7 [4] = assay: Antiinflammatory activity in mouse RAW264.7 cells assessed as inhibition of LPS-induced nitric oxide production at 10 uM preincubated for 1 hr followed by LPS stimulation and measured after 24 hrs by Griess reagent-based assay relative to control; format: functional; settings: time 25 hrs
Summary of the method: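 RAW264.7 cells (7 × 10^4/well, used 24 h after seeding) in DMEM with 10% heat-inactivated FBS, 37 °C, 5% CO2. Pretreated 1 h with compound (10 µM screen; 0.625–10 µM dose series), then LPS 0.5 µg/mL for 24 h. Supernatant mixed 1:1 with Griess reagent, 15 min at room temperature, absorbance read at […].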

RAW264.7 [5] = assay: Antiinflammatory activity in mouse RAW264.7 cells assessed as inhibition of LPS-induced nitric oxide production preincubated for 1 hr followed by LPS stimulation and measured after 24 hrs by Griess reagent-based assay; format: functional, cell-based

Compound	pIC50 (RAW264.7 [5])	pIC50 (RAW264.7 [1])	pIC50 (RAW264.7 [2])	Activity (RAW264.7 [3])	inhibition at 10 µM (RAW264.7 [4]) [%]
COc1cc(OC)c2c(c1)C(C(O)c1ccc(OCc3ccc(C#N)cc3)cc1)OC2=O (stereo not given)	5.13	< 4.40	< 4.40	Non-Toxic	60.8
COc1cc(OC)c2c(c1)C(C(O)c1ccc(OCC(C)C)cc1)OC2=O (stereo not given)	< 5.00	< 4.40	< 4.40	Non-Toxic	48.6
COc1cc(OC)c2c(c1)C(C(O)c1ccc(O)cc1)OC2=O (stereo not given)	< 5.00	< 4.40	< 4.40	Non-Toxic	46.1
COc1ccc(/C=C2\OC(=O)c3c(OC)cc(OC)cc32)cc1	< 5.00	< 4.40	< 4.40	Non-Toxic	36.3
CCOCCOc1ccc(C(O)C2OC(=O)c3c(OC)cc(OC)cc32)cc1 (stereo not given)	< 5.00	< 4.40	< 4.40	Non-Toxic	42.9
CCOc1ccc(C(O)C2OC(=O)c3c(OC)cc(OC)cc32)cc1 (stereo not given)	< 5.00	< 4.40	< 4.40	Non-Toxic	43.2
COCCCOc1ccc(C(O)C2OC(=O)c3c(OC)cc(OC)cc32)cc1 (stereo not given)	5.90	< 4.40	< 4.40	Non-Toxic	89.5
COc1ccc(C(O)C2OC(=O)c3c(OC)cc(OC)cc32)cc1 (stereo not given)	< 5.00	< 4.40	< 4.40	Non-Toxic	38.7
COc1cc(OC)c2c(c1)C(C(O)c1ccc(OCc3ccc(Br)cc3)cc1)OC2=O (stereo not given)	5.19	< 4.40	< 4.40	Non-Toxic	68.1
CCCCOc1ccc(C(O)C2OC(=O)c3c(OC)cc(OC)cc32)cc1 (stereo not given)	5.74	< 4.40	< 4.40	Non-Toxic	83.7

Second part, led by results:

pIC50 (RAW264.7 [5])	Compound	pIC50 (RAW264.7 [1])	pIC50 (RAW264.7 [2])	Activity (RAW264.7 [3])	inhibition at 10 µM (RAW264.7 [4]) [%]
< 5.00	O=C1OC(Cc2nc(-c3ccccc3)no2)c2ccccc21 (stereo not given)	< 4.40	< 4.40	Non-Toxic	13
< 5.00	Cc1noc(CC2OC(=O)c3ccccc32)n1 (stereo not given)	< 4.40	< 4.40	Non-Toxic	24.3
5.88	C=CCCOc1ccc(C(O)C2OC(=O)c3c(OC)cc(OC)cc32)cc1 (stereo not given)	< 4.40	< 4.40	Non-Toxic	87.2
< 5.00	COCCOc1ccc(C(O)C2OC(=O)c3c(OC)cc(OC)cc32)cc1 (stereo not given)	< 4.40	< 4.40	Non-Toxic	41.4
5.27	CCCCCCOc1ccc(C(O)C2OC(=O)c3c(OC)cc(OC)cc32)cc1 (stereo not given)	< 4.40	< 4.40	Non-Toxic	62.2
< 5.00	COc1cc(OC)c2c(c1)/C(=C/c1ccc(OCc3ccccc3)cc1)OC2=O	< 4.40	< 4.40	Non-Toxic	44.3

From ChEMBL document CHEMBL4765431, “Novel phthalide derivatives: Synthesis and anti-inflammatory activity in vitro and in vivo” (Eur J Med Chem, 2020)
